Reference: ChEMBL document CHEMBL1140914, “Synthesis and in vitro and in vivo evaluation of 18F-labeled positron emission tomography (PET) ligands for imaging the vesicular acetylcholine transporter” (J Med Chem, 2009)

Assays:
[1] = test system: Heart; test: Drug uptake in Sprague-Dawley rat heart at 25 to 35 uCi, iv after 30 mins postinjection by […]; type: ADME, organism-based; conditions: in vivo, 0.5 h
Procedure, shortened: (§1)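 Mature male Sprague-Dawley rats (250–400 g) under 2–3% isoflurane got 25–35 μCi tracer in 100–150 μL saline via tail vein. Groups of at least 4 were euthanized at 5 min, 30 min, 1 h or 2 h. Brain was dissected into regions, and tissues were weighed and gamma counted against an injectate standard. Values are %ID/g, mean ± SD.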

[2] = test system: Bone; test: Drug uptake in Sprague-Dawley rat bone at 25 to 35 uCi, iv after 5 mins postinjection by […]; type: ADME, organism-based, Bone element; conditions: in vivo; procedure, shortened: as §1
[3] = test system: Kidney; test: Drug uptake in Sprague-Dawley rat kidney at 25 to 35 uCi, iv after 30 mins postinjection by […]; type: ADME, organism-based; conditions: in vivo, 0.5 h; procedure, shortened: as §1
[4] = test system: Kidney; test: Drug uptake in Sprague-Dawley rat kidney at 25 to 35 uCi, iv after 1 hr postinjection by […]; type: ADME, organism-based; conditions: in vivo; procedure, shortened: as §1
[5] = Drug uptake in Sprague-Dawley rat fat at 25 to 35 uCi, iv after 1 hr postinjection by […]; type: ADME, organism-based, Adipose tissue; conditions: in vivo; procedure, shortened: as §1
[6] = test system: Lung; test: Drug uptake in Sprague-Dawley rat lung at 25 to 35 uCi, iv after 30 mins postinjection by […]; type: ADME, organism-based; conditions: in vivo, 0.5 h; procedure, shortened: as §1
[7] = test system: Lung; test: Drug uptake in Sprague-Dawley rat lung at 25 to 35 uCi, iv after 2 hrs postinjection by […]; type: ADME, organism-based; conditions: in vivo; procedure, shortened: as §1
[8] = test system: Heart; test: Drug uptake in Sprague-Dawley rat heart at 25 to 35 uCi, iv after 2 hrs postinjection by […]; type: ADME, organism-based; conditions: in vivo; procedure, shortened: as §1
[9] = test system: Brain; test: Drug uptake in Sprague-Dawley rat brain at 25 to 35 uCi, iv after 2 hrs postinjection by […]; type: ADME, organism-based; conditions: in vivo; procedure, shortened: as §1
[10] = test system: Brain; test: Drug uptake in Sprague-Dawley rat brain at 25 to 35 uCi, iv after 30 mins postinjection by […]; type: ADME, organism-based; conditions: in vivo, 0.5 h; procedure, shortened: as §1
[11] = test system: Kidney; test: Drug uptake in Sprague-Dawley rat kidney at 25 to 35 uCi, iv after 2 hrs postinjection by […]; type: ADME, organism-based; conditions: in vivo; procedure, shortened: as §1
[12] = test system: Muscle tissue; test: Drug uptake in Sprague-Dawley rat muscle at 25 to 35 uCi, iv after 1 hr postinjection by […]; type: ADME, organism-based; conditions: in vivo; procedure, shortened: as §1
[13] = test system: Lung; test: Drug uptake in Sprague-Dawley rat lung at 25 to 35 uCi, iv after 5 mins postinjection by […]; type: ADME, organism-based; conditions: in vivo; procedure, shortened: as §1
[14] = test system: Liver; test: Drug uptake in Sprague-Dawley rat liver at 25 to 35 uCi, iv after 5 mins postinjection by […]; type: ADME, organism-based; conditions: in vivo; procedure, shortened: as §1
[15] = test system: Muscle tissue; test: Drug uptake in Sprague-Dawley rat muscle at 25 to 35 uCi, iv after 30 mins postinjection by […]; type: ADME, organism-based; conditions: in vivo, 0.5 h; procedure, shortened: as §1
[16] = test system: Blood; test: Drug uptake in Sprague-Dawley rat blood at 25 to 35 uCi, iv after 30 mins postinjection by […]; type: ADME, organism-based; conditions: in vivo, 0.5 h; procedure, shortened: as §1
[17] = test system: Brain; test: Drug uptake in Sprague-Dawley rat brain at 25 to 35 uCi, iv after 1 hr postinjection by […]; type: ADME, organism-based; conditions: in vivo; procedure, shortened: as §1
[18] = Drug uptake in Sprague-Dawley rat fat at 25 to 35 uCi, iv after 2 hrs postinjection by […]; type: ADME, organism-based, Adipose tissue; conditions: in vivo; procedure, shortened: as §1
[19] = test system: Heart; test: Drug uptake in Sprague-Dawley rat heart at 25 to 35 uCi, iv after 1 hr postinjection by […]; type: ADME, organism-based; conditions: in vivo; procedure, shortened: as §1
[20] = test system: Liver; test: Drug uptake in Sprague-Dawley rat liver at 25 to 35 uCi, iv after 2 hrs postinjection by […]; type: ADME, organism-based; conditions: in vivo; procedure, shortened: as §1
[21] = test system: Blood; test: Drug uptake in Sprague-Dawley rat blood at 25 to 35 uCi, iv after 1 hr postinjection by […]; type: ADME, organism-based; conditions: in vivo; procedure, shortened: as §1
[22] = test system: Liver; test: Drug uptake in Sprague-Dawley rat liver at 25 to 35 uCi, iv after 1 hr postinjection by […]; type: ADME, organism-based; conditions: in vivo; procedure, shortened: as §1
[23] = test system: Muscle tissue; test: Drug uptake in Sprague-Dawley rat muscle at 25 to 35 uCi, iv after 2 hrs postinjection by […]; type: ADME, organism-based; conditions: in vivo; procedure, shortened: as §1
[24] = test system: Heart; test: Drug uptake in Sprague-Dawley rat heart at 25 to 35 uCi, iv after 5 mins postinjection by […]; type: ADME, organism-based; conditions: in vivo; procedure, shortened: as §1
[25] = test system: Kidney; test: Drug uptake in Sprague-Dawley rat kidney at 25 to 35 uCi, iv after 5 mins postinjection by […]; type: ADME, organism-based; conditions: in vivo; procedure, shortened: as §1
[26] = test system: Blood; test: Drug uptake in Sprague-Dawley rat blood at 25 to 35 uCi, iv after 5 mins postinjection by […]; type: ADME, organism-based; conditions: in vivo; procedure, shortened: as §1
[27] = test system: Bone; test: Drug uptake in Sprague-Dawley rat bone at 25 to 35 uCi, iv after 1 hr postinjection by […]; type: ADME, organism-based, Bone element; conditions: in vivo; procedure, shortened: as §1
[28] = test system: Bone; test: Drug uptake in Sprague-Dawley rat bone at 25 to 35 uCi, iv after 2 hrs postinjection by […]; type: ADME, organism-based, Bone element; conditions: in vivo; procedure, shortened: as §1
[29] = test system: Brain; test: Drug uptake in Sprague-Dawley rat brain at 25 to 35 uCi, iv after 5 mins postinjection by […]; type: ADME, organism-based; conditions: in vivo; procedure, shortened: as §1
[30] = test system: Muscle tissue; test: Drug uptake in Sprague-Dawley rat muscle at 25 to 35 uCi, iv after 5 mins postinjection by […]; type: ADME, organism-based; conditions: in vivo; procedure, shortened: as §1
[31] = test system: Lung; test: Drug uptake in Sprague-Dawley rat lung at 25 to 35 uCi, iv after 1 hr postinjection by […]; type: ADME, organism-based; conditions: in vivo; procedure, shortened: as §1
[32] = test system: Liver; test: Drug uptake in Sprague-Dawley rat liver at 25 to 35 uCi, iv after 30 mins postinjection by […]; type: ADME, organism-based; conditions: in vivo, 0.5 h; procedure, shortened: as §1
[33] = test system: Bone; test: Drug uptake in Sprague-Dawley rat bone at 25 to 35 uCi, iv after 30 mins postinjection by […]; type: ADME, organism-based, Bone element; conditions: in vivo, 0.5 h; procedure, shortened: as §1
[34] = Drug uptake in Sprague-Dawley rat fat at 25 to 35 uCi, iv after 30 mins postinjection by […]; type: ADME, organism-based, Adipose tissue; conditions: in vivo, 0.5 h; procedure, shortened: as §1
[35] = Drug uptake in Sprague-Dawley rat fat at 25 to 35 uCi, iv after 5 mins postinjection by […]; type: ADME, organism-based, Adipose tissue; conditions: in vivo; procedure, shortened: as §1
[36] = test system: Blood; test: Drug uptake in Sprague-Dawley rat blood at 25 to 35 uCi, iv after 2 hrs postinjection by […]; type: ADME, organism-based; conditions: in vivo; procedure, shortened: as §1
[37] = test system: Striatum; test: Drug uptake in Sprague-Dawley rat brain striatum at 25 to 35 uCi, iv after 5 mins postinjection by […]; type: ADME, organism-based; conditions: in vivo; procedure, shortened: as §1
[38] = test system: Cortex; test: Drug uptake in Sprague-Dawley rat brain cortex at 25 to 35 uCi, iv after 5 mins postinjection by […]; type: ADME, organism-based; conditions: in vivo; procedure, shortened: as §1
[39] = test system: Cerebellum; test: Drug uptake in Sprague-Dawley rat brain cerebellum at 25 to 35 uCi, iv after 5 mins postinjection by […]; type: ADME, organism-based; conditions: in vivo; procedure, shortened: as §1
[40] = test system: Hippocampus; test: Drug uptake in Sprague-Dawley rat brain hippocampus at 25 to 35 uCi, iv after 5 mins postinjection by […]; type: ADME, organism-based; conditions: in vivo; procedure, shortened: as §1

| Drug uptake [1] | Drug uptake [2] | Drug uptake [3] | Drug uptake [4] | Drug uptake [5] | Drug uptake [6] | Drug uptake [7] | Drug uptake [8] | Drug uptake [9] | Drug uptake [10] | Drug uptake [11] | Drug uptake [12] | Drug uptake [13] | Drug uptake [14] | Drug uptake [15] | Drug uptake [16] | Drug uptake [17] | Drug uptake [18] | Drug uptake [19] | Drug uptake [20] | further results | SMILES |
| --- | --- | --- | --- | --- | --- | --- | --- | --- | --- | --- | --- | --- | --- | --- | --- | --- | --- | --- | --- | --- | --- |
| 0.141 % ID/g | 0.307 % ID/g | 1.042 % ID/g | 0.99 % ID/g | 0.196 % ID/g | 0.553 % ID/g | 0.223 % ID/g | 0.056 % ID/g | 0.059 % ID/g | 0.153 % ID/g | 0.853 % ID/g | 0.076 % ID/g | 1.389 % ID/g | 1.939 % ID/g | 0.071 % ID/g | 0.071 % ID/g | 0.095 % ID/g | 0.173 % ID/g | 0.094 % ID/g | 1.188 % ID/g | Drug uptake [21]: 0.043 % ID/g; Drug uptake [22]: 1.402 % ID/g; Drug uptake [23]: 0.047 % ID/g; Drug uptake [24]: 0.328 % ID/g; Drug uptake [25]: 1.644 % ID/g; Drug uptake [26]: 0.122 % ID/g; Drug uptake [27]: 0.623 % ID/g; Drug uptake [28]: 0.739 % ID/g; Drug uptake [29]: 0.606 % ID/g; Drug uptake [30]: 0.079 % ID/g; Drug uptake [31]: 0.346 % ID/g; Drug uptake [32]: 1.504 % ID/g; Drug uptake [33]: 0.445 % ID/g; Drug uptake [34]: 0.177 % ID/g; Drug uptake [35]: 0.088 % ID/g | O=C(c1ccc([18F])cc1)C1CCN([C@@H]2Cc3ccccc3C[C@H]2O)CC1 (racemic) |
| 0.109 % ID/g | 0.334 % ID/g | 1.896 % ID/g | 1.298 % ID/g | 0.241 % ID/g | 0.481 % ID/g | 0.199 % ID/g | 0.047 % ID/g | 0.095 % ID/g | 0.226 % ID/g | 1.339 % ID/g | 0.056 % ID/g | 1.577 % ID/g | 1.506 % ID/g | 0.08 % ID/g | 0.037 % ID/g | 0.124 % ID/g | 0.249 % ID/g | 0.066 % ID/g | 1.791 % ID/g | Drug uptake [36]: 0.02 % ID/g; Drug uptake [37]: 0.911 % ID/g; Drug uptake [38]: 0.911 % ID/g; Drug uptake [21]: 0.029 % ID/g; Drug uptake [22]: 2.214 % ID/g; Drug uptake [23]: 0.035 % ID/g; Drug uptake [24]: 0.321 % ID/g; Drug uptake [25]: 2.018 % ID/g; Drug uptake [26]: 0.073 % ID/g; Drug uptake [39]: 0.743 % ID/g; Drug uptake [27]: 0.148 % ID/g; Drug uptake [28]: 0.138 % ID/g; Drug uptake [40]: 0.837 % ID/g; Drug uptake [29]: 0.823 % ID/g; Drug uptake [30]: 0.091 % ID/g; Drug uptake [31]: 0.327 % ID/g; Drug uptake [32]: 1.769 % ID/g; Drug uptake [33]: 0.157 % ID/g; Drug uptake [34]: 0.207 % ID/g; Drug uptake [35]: 0.132 % ID/g | O=C(c1ccc([18F])cc1)C1CCN([C@@H]2Cc3ccccc3C[C@H]2O)CC1 (stereo in doubt; (-)) |
